Assay outcomes: PubChem, Johns Hopkins Ion Channel Center
An excerpt weighted towards active compounds, which were near 2.3% of everything screened.
TRPC4 agonist: activators of mouse TRPC4 channel, primary screen, Fluo4 calcium, HEK293 TRPC4beta/mu-opioid cells. Fluo4 calcium fluorescence; hits give high values. AID 2237, 2010. hit rate 0.49% among 310,000. B-score at 10 µM. Short transient receptor potential channel 4 (Mus musculus), Q9QUQ5;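 active = B-score above 5 SD of library B-scores, and initial fluorescence ratio not above library mean plus 5 SD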;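 also: positive B-score marks a calcium rise read as TRPC4 activation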
Target sequence (Q9QUQ5 whole entry, looked up): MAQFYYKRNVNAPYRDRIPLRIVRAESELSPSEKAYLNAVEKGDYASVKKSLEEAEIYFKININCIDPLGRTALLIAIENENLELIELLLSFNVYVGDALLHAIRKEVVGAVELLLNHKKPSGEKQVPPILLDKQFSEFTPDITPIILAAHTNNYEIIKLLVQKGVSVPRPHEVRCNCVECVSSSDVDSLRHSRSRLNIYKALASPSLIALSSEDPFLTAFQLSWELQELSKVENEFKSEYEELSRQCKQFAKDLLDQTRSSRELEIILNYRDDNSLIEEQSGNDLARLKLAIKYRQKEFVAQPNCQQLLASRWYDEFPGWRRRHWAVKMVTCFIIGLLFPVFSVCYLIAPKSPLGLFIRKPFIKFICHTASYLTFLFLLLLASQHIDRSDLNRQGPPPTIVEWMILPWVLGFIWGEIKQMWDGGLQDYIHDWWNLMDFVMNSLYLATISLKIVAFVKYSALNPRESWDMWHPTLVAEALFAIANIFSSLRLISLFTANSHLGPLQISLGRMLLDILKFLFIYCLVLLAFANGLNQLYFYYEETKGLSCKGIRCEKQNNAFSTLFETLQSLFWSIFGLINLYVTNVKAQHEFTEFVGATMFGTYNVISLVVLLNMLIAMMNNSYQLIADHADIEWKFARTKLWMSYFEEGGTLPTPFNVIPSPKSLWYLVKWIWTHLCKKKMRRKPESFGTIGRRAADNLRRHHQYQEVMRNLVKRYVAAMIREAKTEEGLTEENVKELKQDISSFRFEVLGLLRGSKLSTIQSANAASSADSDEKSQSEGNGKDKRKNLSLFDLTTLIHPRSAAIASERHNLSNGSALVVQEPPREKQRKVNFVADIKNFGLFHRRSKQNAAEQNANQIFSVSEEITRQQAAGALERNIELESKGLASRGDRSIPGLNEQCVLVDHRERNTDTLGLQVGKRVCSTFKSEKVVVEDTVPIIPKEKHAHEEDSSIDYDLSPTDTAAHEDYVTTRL
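Technique: kinetic Fluo4 calcium fluorescence; Test system: TRPC4beta and mu-opioid receptor HEK293 stable cells; Measure: B-scored integrated calcium fluorescence ratio; Benchmarks: low control buffer alone, high control maximal DAMGO; Schedule: 45 min room-temperature Fluo4 loading, 110 s read.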
TRPC6 act: mouse TRPC6 channel activators, primary screen, cell-based, HEK293, membrane potential dye; Short transient receptor potential channel 6 (Mus musculus), Q61143; hit rate 0.13% among 310,000; B-score at 10 µM; AID 2550, 2010; HEK293-TRPC6 membrane potential dye fluorescence; hits give high values;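 active = B-score of the integrated fluorescence ratio above library mean plus 3 SD, and starting fluorescence ratio within library mean plus 5 SD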;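 also: higher score means more depolarization so channel activation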
TRPC4 PAM: positive allosteric modulators of TRPC4, primary screen, cell-based, mouse TRPC4beta, HEK293 mu-opioid, Fluo-4 calcium | Short transient receptor potential channel 4 (Mus musculus), Q9QUQ5 | DAMGO EC20, Fluo-4 Ca2+ flux; hits give high values | B-score at 10 µM | hit rate 0.42% among 310,000;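 active = B-score of calcium response area above 5 SD of library B-scores, with initial fluorescence ratio within 5 SD of library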;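 also: B-score of integrated fluorescence ratio over time as area under calcium response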
TRPC4 inh: inhibitors of mouse TRPC4 channel, primary screen, Fluo4 calcium, HEK293 TRPC4beta/mu-opioid cells; Short transient receptor potential channel 4 (Mus musculus), Q9QUQ5; B-score at 10 µM; AID 2247, 2010; DAMGO-evoked Fluo4 calcium flux; hits give low values; hit rate 0.39% among 300,000;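 active = B-score over 3 SD under the library average, no early fluorescence shift, positive overall ratio signal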
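Material: HEK293 cells with stable TRPC4beta plus mu-opioid receptor expression / Probe or stimulus: DAMGO in two steps, submaximal then maximal / Compound: single concentration per test compound / Technique: kinetic Fluo4 fluorescence imaging of calcium influx / Read-out: per-well B score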
TRPC6 inhibitor: mouse TRPC6 channel inhibitors, primary screen, cell-based, HEK293, membrane potential dye; ACh-evoked depolarization; hits give low values; B-score at 10 µM; AID 2553, 2010; Short transient receptor potential channel 6 (Mus musculus), Q61143; hit rate 1.1% among 310,000;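 active = B-score under library mean minus 3 SD, initial fluorescence not abnormally high, positive integrated signal ratio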;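 also: B-score derived from integrated fluorescence ratio over the kinetic read; more negative B-score means stronger inhibition of depolarization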
TRPC4 sel inh 2: second selectivity test of TRPC6 inhibitors: effect on mouse TRPC4 | inhibition, % at 10 µM | AID 2776 | hit rate 42% among 920 | shares compounds with TRPC6 inhibitor | HEK293 TRPC4/MOR, membrane potential dye fluorescence; channel activated by saturating DAMGO dose;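 active = compounds whose fluorescence signal differed from control wells by over 3 SD, either direction, in both duplicate plates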
TRPC4 spec: mouse TRPC4 modulation by TRPC6 hits, confirmation, selectivity assay for TRPC6 inhibitor project, cell-based, HEK293 TRPC4/mu-opioid, membrane potential dye; AID 2777, 2010; membrane potential fluorescence; activity change, negative = inhibition, % at 10 µM; shares compounds with TRPC6 inhibitor; hit rate 61% among 920;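 active = rise or fall in signal beyond 3 SD of buffer-only wells in both replicate plates, either sign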;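 also: integrated kinetic ratio of fluorescence range over baseline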
HEK293 MPD ctr 2-1: nonspecific membrane potential effects, parental HEK293, confirmation, counter-screen for TRPC6 inhibitor project, cell-based, second counter screen | hit rate 31% among 920 | parental HEK293 membrane potential dye fluorescence; maximal acetylcholine challenge after compound addition | AID 2779, 2010 | signal change vs control, % at 10 µM | shares compounds with TRPC6 inhibitor;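 active = membrane potential signal moving either way by over 3 SD of the maximum-effect control, in both duplicate plates, meaning non-specific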
HEK293 MPD ctr-1: membrane potential modulation in parental HEK293, confirmation, counter-screen for TRPC6 inhibitor project, cell-based | shares compounds with TRPC6 inhibitor | parental HEK293 membrane potential dye fluorescence | membrane potential signal change, % at 10 µM | hit rate 60% among 920;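 active = membrane potential signal shifting up or down by more than 3 SD of buffer-only wells, on both duplicate plates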
HEK293 MPD ctr-2: parental HEK293 membrane potential modulation, confirmation, counter-screen for TRPC6 modulator project, cell-based. AID 488924, 2010. membrane potential dye fluorescence. membrane potential signal change, % at 10 µM. shares compounds with TRPC6 inhibitor. hit rate 51% among 2,400;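 active = membrane potential signal moves up or down beyond 5 SD from buffer-only wells, on both duplicate plates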
HEK293 MPD ctr 2-2: second check of TRPC6 modulator effects in parental HEK293 cells. shares compounds with TRPC6 inhibitor. membrane potential dye fluorescence; after compound, maximal acetylcholine stimulation. inhibition, % at 10 µM. hit rate 14% among 2,400;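 active = membrane potential signal drops by more than 5 SD from the mean control signal, in both duplicate plates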;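 also: plate controls were acetylcholine ECmax control wells for no effect and buffer only wells for full effect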
TRPC4/MOR mod: TRPC4 modulation by TRPC6 hit compounds, confirmation, selectivity assay for TRPC6 modulator project, cell-based, HEK293 TRPC4/mu-opioid, membrane potential dye, mouse. shares compounds with TRPC6 inhibitor. membrane potential fluorescence. percent change from control (negative = decrease, positive = increase), % at 10 µM. hit rate 69% among 2,400. AID 488927, 2010;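 active = membrane potential signal moved up or down beyond 5 SD of buffer control wells, in both duplicate plates, actives on both sides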;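 also: plate controls were assay buffer wells for no effect and DAMGO maximal-effect wells for full effect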
TRPC4 ctr inh 2: mouse TRPC4 off-target activity of TRPC6 modulators, second screen. inhibition, % at 10 µM. hit rate 55% among 2,400. HEK293 TRPC4/mu-opioid, membrane potential dye fluorescence; stimulated with maximal-effect DAMGO. AID 488928. shares compounds with TRPC6 inhibitor;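 active = drop in membrane potential signal beyond 5 SD of the control wells in both duplicate plates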;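 also: TRPC4 counter screen for TRPC6 hits run under conditions tuned for TRPC6 not TRPC4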
TRPC6 inh conf: mouse TRPC6 channel inhibitors, confirmation, HEK293 cells, membrane potential dye, duplicate; ACh-evoked depolarization; hit rate 43% among 3,300; shares compounds with TRPC6 inhibitor; AID 488960, 2010; inhibition, % at 10 µM;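 active = fluorescence ratio falls more than 5 SD below the full-stimulation control mean, in both duplicate runs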;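 also: integrated fluorescence ratio of peak minus minimum over baseline after agonist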
TRPC6 act confirm: mouse TRPC6 channel activators, confirmation, HEK293 cells, membrane potential dye, duplicate. shares compounds with TRPC6 inhibitor. HEK293-TRPC6 membrane potential dye fluorescence, FDSS. activation, % at 10 µM. hit rate 11% among 2,800;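 active = ratio signal rise beyond 5 SD above unstimulated control wells' mean, seen in both duplicate runs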;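 also: plate controls were buffer EC0 wells for no effect and acetylcholine ECmax response for full effect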
Active calls of the source: *; i = inactive; nt = no result shown.

SMILES | TRPC4 agonist | TRPC6 act | TRPC4 PAM | TRPC4 inh | TRPC6 inhibitor | HEK293 MPD ctr-2 | HEK293 MPD ctr 2-2 | TRPC4/MOR mod | TRPC4 ctr inh 2 | TRPC6 inh conf | TRPC6 act confirm | others
Cc1ccc(OCCCCCCN2CCNCC2)c(Br)c1 | i | i | i | i | -9* | nt | nt | nt | nt | 70%* | i | TRPC4 sel inh 2=52%*;TRPC4 spec=1.3%*;HEK293 MPD ctr 2-1=i;HEK293 MPD ctr-1=6.4%*
Cc1cccc(NC(=O)COc2coc(CN3CCN(c4ccccc4)CC3)cc2=O)c1C | i | i | i | i | i | nt | nt | nt | nt | nt | nt
CC(=O)c1ccc(N2CCN(C(=O)/C=C/c3ccc(S(=O)(=O)N4CCOCC4)cc3)CC2)cc1 | i | i | i | i | i | nt | nt | nt | nt | nt | nt
CCOC(=O)c1cn(CC)c2cc3c(cc2c1=O)OCO3 | i | i | i | i | -5.8* | -126%* | i | -32%* | 32%* | i | i
Cn1c(N2CCCCC2)nc2c1c(=O)n(Cc1cccc(Br)c1)c(=O)n2C | i | i | i | i | i | nt | nt | nt | nt | nt | nt
CCN(CC)Cc1c(C(=O)N/N=C(\C)c2ccncc2)nnn1-c1nonc1N | i | i | i | i | i | nt | nt | nt | nt | nt | nt
CCOC(=O)c1c(N)sc2c1CCCC2 | i | i | i | i | i | nt | nt | nt | nt | nt | nt
O=C(CNCc1ccccc1)Nc1cccc(Cl)c1Cl | i | i | i | i | -6.2* | i | i | 14%* | 41%* | i | nt
OC(C#CCN1CCCCCC1)(c1ccccc1)c1cccnc1 (centres undefined) | i | i | i | i | -7.3* | nt | nt | nt | nt | 63%* | nt | TRPC4 sel inh 2=i;TRPC4 spec=3.4%*;HEK293 MPD ctr 2-1=8.5%*;HEK293 MPD ctr-1=4.8%*
Cc1cc(OCC(=O)O/N=C(\N)Cc2cccs2)ccc1Br | i | i | i | i | -9.8* | nt | nt | nt | nt | i | i | TRPC4 sel inh 2=i;TRPC4 spec=i;HEK293 MPD ctr 2-1=i;HEK293 MPD ctr-1=i
Cc1ccc(C(=O)C2=C(O)C(=O)N(c3ncccn3)C2c2ccccc2F)o1 (centres undefined) | i | i | i | i | i | nt | nt | nt | nt | nt | nt
CCNc1nc(NCC)n2c(SC(C(=O)Nc3cc(Cl)cc(Cl)c3)c3ccccc3)nnc2n1 (centres undefined) | i | i | i | i | i | nt | nt | nt | nt | nt | nt
CSc1ccc(CN(C)CCc2ccccn2)cc1 | i | i | i | i | i | nt | nt | nt | nt | nt | nt
C=C[C@H]1[C@H](OC2OC(CO)C(O)C(O)C2O)OC=C(C(=O)OC)[C@H]1C[C@H]1CC(=O)C[C@H](CC(=O)CCc2ccc(O)cc2)O1 (some centres undefined) | i | i | i | i | i | nt | nt | nt | nt | nt | nt
COCCNC(=S)N(CCc1c(C)[nH]c2ccc(Cl)cc12)Cc1cccnc1 | i | i | i | i | -7* | nt | nt | nt | nt | i | i | TRPC4 sel inh 2=i;TRPC4 spec=i;HEK293 MPD ctr 2-1=i;HEK293 MPD ctr-1=i
Cc1ccc(C(=O)N2CCN(C34CC5CC(CC(C5)C3)C4)CC2)o1 | i | i | i | i | i | nt | nt | nt | nt | nt | nt
CCc1ccccc1NS(=O)(=O)c1ccc2c(c1)NC(=O)CC(=O)N2 | i | i | i | i | -9.4* | nt | nt | nt | nt | i | i | TRPC4 sel inh 2=i;TRPC4 spec=i;HEK293 MPD ctr 2-1=i;HEK293 MPD ctr-1=i
COc1ccc(CCNC(=O)Cn2nnc(-c3cccs3)n2)cc1OC | i | i | i | i | -5.8* | i | i | i | i | i | i
COc1cc(O)c(C(CCN2CCCC(C)C2)c2ccc(N(C)C)cc2)c(OC)c1 (centres undefined) | i | i | i | i | -7* | nt | nt | nt | nt | i | i | TRPC4 sel inh 2=62%*;TRPC4 spec=i;HEK293 MPD ctr 2-1=i;HEK293 MPD ctr-1=i
O=C(Nc1ccccc1)Nc1ncc([N+](=O)[O-])s1 | i | i | i | i | -7.4* | nt | nt | nt | nt | 96%* | nt | TRPC4 sel inh 2=54%*;TRPC4 spec=43%*;HEK293 MPD ctr 2-1=i;HEK293 MPD ctr-1=21%*
Cc1ccccc1C(OCCN(C)C)c1ccccc1 (centres undefined) | i | i | i | i | -5* | 193%* | i | 32%* | i | 58%* | nt
COc1ccc(Cn2c(-c3ccc(Br)cc3)c[n+]3ccccc23)cc1 | i | i | i | i | -13* | -269%* | i | -47%* | 48%* | 60%* | i
CCc1ccc(CN2CCCC(CCC(=O)N3CCN(c4ccccn4)CC3)C2)o1 (centres undefined) | i | i | i | i | i | nt | nt | nt | nt | nt | nt
CC(C)=CC(=O)OCc1cc([N+](=O)[O-])cc2c1OCOC2 | i | i | i | i | i | nt | nt | nt | nt | nt | nt
